In PMC7274130 (Biochimica et Biophysica Acta. Proteins and Proteomics, 2020):
Each block holds one substance with its values, some of them ahead of it.

Columns and labels:
[1] = Degradation of [3H]-THF-γ2 on incubation with human whole blood; format: in vitro ADME; conditions: 37 °C, radio-TLC, mean ± SD, n = 3
How it was run: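 Heparinized whole blood from three healthy male donors. 1 ml was pre-warmed 5 min at 37 °C, then spiked with [3H]-THF (Pro- or C-terminal Leu-labelled; final 93 nmol ml−1) and shaken at 37 °C, sampled 0–60 min. Stopped with ice-cold water/acetonitrile; supernatants were dichloromethane-extracted. The aqueous phase went to silica radio-TLC with 1 cm scintillation counting, and fragments were assigned by synthetic-peptide Rf. Mean ± […], n = 3.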

[2] = Degradation of [3H]-THF-γ2 on incubation with rat whole blood; format: in vitro ADME; conditions: 37 °C, radio-TLC, mean ± SD, n = 3
[3] = Degradation of [3H]-THF-γ2 on incubation with mouse whole blood; format: in vitro ADME; conditions: 37 °C, radio-TLC; for amount of minor degradation product, % of total: over the 60 min incubation with [3H]-THF
[4] = cited from earlier work
[5] = 60 min incubation with [3H]-THF

concentration of degradation product, % of the total peptides present ([1]; 5 min incubation with [3H]-THF): 2.16% ± 0.96
concentration of degradation product, % of the total peptides present ([2]; 5 min incubation with [3H]-THF): 4.72% ± 1.05
concentration of degradation product, % of the total peptides present [2, 5]: 54.90% ± 0.87
concentration of degradation product, % of the total peptides present ([3]; 60 min incubation with [3H]-THF, mean ± SD, n = 3): 36.52% ± 2.69
Substance: H-Glu-Asp-Gly-Pro-Lys-OH [2–6]

concentration of degradation product, % of the total peptides present [1, 5]: 30.36% ± 7.84
concentration of degradation product, % of the total peptides present ([2]; 20 min incubation with [3H]-THF): 27.80% ± 3.32
Substance: H-DGPKFL-OH [3–8]

Continued, substance first:

Substance: H-Gly-Pro-Lys-Phe-Leu-OH [4–8]
amount of minor degradation product, % of total [3]: < 10 % of total

Substance: H-LEDGPK-OH [1–6]
amount of minor degradation product, % of total [3]: < 10 % of total

Substance: H-LEDGPKFL-OH [THF-γ2]
half-life of THF in human plasma [4]: about 12 min
